Screens from PubChem BioAssay.
GalR3 antagonist – blocks the human galanin receptor 3 | O60755 | inhibition, % at 3 µM | HEK293 GalR3-CNG cAMP membrane potential fluorescence; galR3 body fused to GalR1 C-terminus | actives 0.44% (n = 360,000);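 active = inhibition above the screen-wide average plus 3 SD, cut at about 13% in these data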;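 note: forskolin and galanin both at EC90 stimulate the cells; cAMP rise reported by CNG channel membrane potential dye signal; 0% = forskolin plus galanin with DMSO and 100% = forskolin alone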
OX1R antag-1 – blocks the human orexin 1 receptor; inhibition, % at 6.6 µM; actives 1.8% (n = 330,000); OX1R-expressing cells, FRET antagonist read-out; AID 485270; O43613; in the data active = inhibition mostly above about 38%, no sharp cut-off; inactive = mostly below about 40%;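 note: 0% = agonist challenge alone and 100% = reference antagonist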
Target sequence (O43613 whole entry, looked up): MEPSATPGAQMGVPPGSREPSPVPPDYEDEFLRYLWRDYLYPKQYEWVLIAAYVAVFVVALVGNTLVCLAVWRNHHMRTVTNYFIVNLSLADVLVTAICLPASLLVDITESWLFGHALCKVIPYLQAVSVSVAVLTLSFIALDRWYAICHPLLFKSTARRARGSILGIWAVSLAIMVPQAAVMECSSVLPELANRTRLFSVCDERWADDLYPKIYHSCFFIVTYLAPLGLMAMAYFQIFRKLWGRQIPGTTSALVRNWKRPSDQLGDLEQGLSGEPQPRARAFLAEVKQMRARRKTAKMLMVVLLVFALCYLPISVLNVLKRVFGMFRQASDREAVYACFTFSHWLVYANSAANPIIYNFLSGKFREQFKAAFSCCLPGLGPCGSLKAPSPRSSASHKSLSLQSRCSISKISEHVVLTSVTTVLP
GPR7 antag – antagonists of human GPR7 (neuropeptides B/W receptor 1); inhibition, % at 4.4 µM; P48145; GPR7-expressing cells, fluorescence antagonist assay; actives 1.1% (n = 290,000); in the data active = inhibition above about 16%, passing the limit was not always enough;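 note: cells stimulated with the agonist NPW; 0% = agonist with vehicle and 100% = vehicle without agonist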
OX1R antag-2 – blocks the human orexin 1 receptor | inhibition, % at 5 µM | CHO/OX1R cells, Fluo-8 calcium fluorescence, orexin A | actives 0.43% (n = 330,000) | O43613;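 active = inhibition above its plate's threshold, mean inhibition of all tested compounds on the plate plus 3 SD, cut at about 37% in these data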;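 note: 0% = orexin A challenge wells and 100% = SB-334867-A antagonist wells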
CHO parental Ca – signal in parental CHO cells, OX1R antagonist counter-screen | parental CHO-K1, ATP-induced calcium, Fluo-8 fluorescence | inhibition, % at 5.6 µM | actives 0.63% (n = 330,000) | AID 463079;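 active = inhibition above that plate's mean sample inhibition plus 3 SD, cut at about 26% in these data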;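 note: 0% = ATP-challenged DMSO wells and 100% = DMSO wells without ATP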
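Assay system: untransfected parental CHO cell line. Also added: ATP agonist challenge. Dosing: one dose, 5.6 µM nominal. Measured by: Fluo-8 fluorescence. Read-out: % inhibition. Benchmarks: ATP wells versus no-ATP DMSO wells. Repeats: no replicates.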
GPR7 antag conf – human GPR7 antagonism, confirmation assay | GPR7-expressing cells, calcium fluorescence antagonist mode | inhibition, % at 4.4 µM | actives 52% (n = 2,400) | shares compounds with GPR7 antag; in the data active = inhibition above about 24%;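 note: stimulated with the GPR7 agonist NPW; 0% = agonist plus vehicle and 100% = vehicle alone without agonist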
MCHR1 antagonist – MCHR1 (human) antagonism in GPR7 counter-screen; shares compounds with GPR7 antag; MCHR1-expressing cells, fluorescence antagonist assay; inhibition, % at 4.4 µM; actives 62% (n = 2,400); AID 2148; in the data active = inhibition above about 22%;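 note: 0% = vehicle with agonist and 100% = vehicle without agonist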
* hit, by the source's call; . = no result shown. An excerpt weighted towards active compounds, which were near 3.1% of everything screened.

SMILES	GalR3 antagonist	OX1R antag-1	GPR7 antag	OX1R antag-2	CHO parental Ca	GPR7 antag conf	MCHR1 antagonist
Cc1cccc(OCC(O)Cn2c(=N)n(CCN3CCCCC3)c3ccccc32)c1 (centres undefined)	-10	19	38*	-12	-19	45*	40*
CNc1ccc(/C=C(\C#N)c2ccccn2)cc1[N+](=O)[O-]	-3	41	4	7	14	.	.
O=C1NC[C@H](CCCCN2C[C@H](Cc3ccc(O)cc3)N(CC3CCCCC3)C(=O)C2=O)N(CCc2ccc(O)cc2)C1=O	-5	.	.	.	.	.	.
COc1cccc(N2CCc3c(C)nc4ccc(Cl)cc4c32)c1	-15	.	36*	.	.	33*	34*
O=C(CNS(=O)(=O)c1ccc([N+](=O)[O-])cc1)N/N=C/c1ccc(O)cc1O	-8	16	41*	15	12	64*	44*
O=C(CNC1CCCCCC1)Nc1ccc(N2CCCC2)cc1	.	17	-11	-14	14	.	.
O=C(CCn1c(=O)oc2ccccc21)Nc1ccc(N2CCOCC2)cc1	-10	6	-3	-1	4	.	.
O=C(NNS(=O)(=O)c1ccc(Br)cc1)c1csnn1	-5	.	-3	.	.	.	.
COc1cc2c(cc1OC)/C(=C/C(=O)c1ccccc1F)NCC2	4	.	-18	.	.	.	.
Cc1ccc(SCC(=O)Nc2cccc(-c3nnc(-c4ccco4)o3)c2)cc1	-2	19	-5	-8	-27	.	.
CCOC(=O)C1CCN(S(=O)(=O)c2ccc(CC)cc2)CC1	-13	9	21*	-8	-8	16	25*
COc1ccc(C(=O)/C=C/c2ccc(N(C)C)cc2)c(OC)c1	-3	83*	32*	112*	59*	58*	81*
COc1ccc(NC(=S)N2CCC(NC(=O)C3CCCCC3)CC2)cc1	-8	6	-5	-12	-6	.	.
Cc1nc(N2CCC(C)CC2)c2c(C)c(C(=O)Nc3cccc(C(F)(F)F)c3)sc2n1	-5	4	25*	-15	-5	-29	-4
CCc1ccc(Nc2n[n+](-c3ccccc3)c(-c3c(Cl)cccc3Cl)s2)cc1	-7	36	45*	103*	93*	60*	73*
CCOC(=O)C1(Cc2cccc(OC)c2)CCCN(S(=O)(=O)CC)C1 (centres undefined)	-5	8	27*	-10	-9	-1	0
Cc1nc2cc(NC(=O)N(C)c3ccc4ccccc4c3)ccc2o1	-2	21	32*	-11	-9	11	26*
Cc1cccc(Nc2nc(-c3cccs3)cs2)n1	-4	55	-13	-16	-46	.	.
CN(CC(=O)Nc1ccccc1Br)C(=O)CCc1ccccc1	-1	17	23*	1	-2	2	-9
Clc1ccccc1-c1nnn(Cc2ccc(-c3nn[nH]n3)cc2)n1	-2	25	24*	-16	-1	29*	19
Fc1ccc(-c2nnc3ccc(N4CCc5ccccc5C4)nn23)cc1	5	16	4	-37	-18	.	.
COc1ccccc1C(=O)NC(=O)CSc1nnc(SC)s1	-2	11	.	-8	-21	.	.
CN1/C(=C\C(=O)COc2ccc3c(c2)OCO3)C(C)(C)c2ccccc21	-1	63	28*	21	7	12	44*
Cc1cc(C)c(S(=O)(=O)NC2CC(C)(C)NC(C)(C)C2)cc1C	-3	14	101*	2	17	-4	2
O=C(Nc1ccc(F)cc1)C1CCCN(S(=O)(=O)c2cccc3cccnc23)C1 (centres undefined)	2	31	-10	-15	-26	.	.
Cc1ccc(NC(=O)CCl)cc1S(=O)(=O)N1CCCCCC1	-8	17	1	-10	3	.	.
Cc1ccc(-n2nnnc2-c2cnc(-c3cccnc3)nc2C(F)(F)F)cc1	1	40	-1	-20	-11	.	.
COc1ccc(N2CCN(C(=O)CCc3ccc(S(=O)(=O)NCC(C)C)cc3)CC2)cc1	-4	7	2	-7	-4	.	.
O=C(c1ccccc1-n1cccn1)N1CCc2c([nH]c3ccccc23)C1c1ccccn1 (centres undefined)	-1	8	-13	-34	-16	.	.
